# Reference: ChEMBL document CHEMBL1177890, “Synthesis and biological evaluation of new 2-chloro-3-((4-phenyl-1H-1,2,3-triazol-1-yl)methyl)quinoline derivatives via click chemistry approach” (2010)
# Experiments:
# Format in all cases: functional
# [1] = system: Bacillus subtilis; assay: Antibacterial activity against Bacillus subtilis NCIM 2250 after 48 hrs by agar cup plate method
# Procedure, shortened: (§1)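 Agar cup plate diffusion with compounds dissolved in DMSO. Bacteria (B. subtilis, E. coli) were grown on Mueller Hinton agar at 37 ± 0.5 °C. Fungi (C. albicans, A. niger) were grown on Czapek Dox medium at 28 ± 0.5 °C. Incubation was 48 h. The read-out was the diameter of the inhibition zone, averaged over three independent determinations.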
# [2] = system: Escherichia coli; assay: Antibacterial activity against Escherichia coli ATCC 25922 after 48 hrs by agar cup plate method; procedure, shortened: as §1
# [3] = system: Candida albicans; assay: Antifungal activity against Candida albicans MTCC 277 after 48 hrs by agar cup plate method; procedure, shortened: as §1
# [4] = system: Aspergillus niger; assay: Antifungal activity against Aspergillus niger NCIM 545 after 48 hrs by agar cup plate method; procedure, shortened: as §1
# [5] = system: Bacillus subtilis; assay: Antibacterial activity against Bacillus subtilis NCIM 2250 after 24 to 72 hrs by cup plate method
# Procedure, shortened: (§2)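 MIC by cup plate method on Mueller Hinton agar plates containing compound at 0 (control), 1, 2, 3, 5, 10, 15, 20, 30 or 40 µg/mL. Plates were prepared per NCCLS M7-A5 and incubated at 37 °C. They were examined after 24 h and, where necessary, incubated further for 72 h. The MIC was taken as the lowest concentration giving inhibition.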
# [6] = system: Escherichia coli; assay: Antibacterial activity against Escherichia coli ATCC 25922 after 24 to 72 hrs by cup plate method; procedure, shortened: as §2
# [7] = system: Candida albicans; assay: Antifungal activity against Candida albicans MTCC 277 after 24 to 72 hrs by cup plate method; procedure, shortened: as §2
# [8] = system: Aspergillus niger; assay: Antifungal activity against Aspergillus niger NCIM 545 after 24 to 72 hrs by cup plate method; procedure, shortened: as §2
Compound,diameter of the inhibition zone (DIZ) [1] [mm],diameter of the inhibition zone (DIZ) [2] [mm],diameter of the inhibition zone (DIZ) [3] [mm],diameter of the inhibition zone (DIZ) [4] [mm],MIC [5] [µg/mL],MIC [6] [µg/mL],MIC [7] [µg/mL],MIC [8] [µg/mL]
Clc1nc2ccccc2cc1Cn1cc(-c2ccccc2)nn1,13.5,12,16,10,15,15,15,20
Cc1ccc2nc(Cl)c(Cn3cc(-c4ccccc4)nn3)cc2c1,11.4,14,14.7,16.1,25,15,15,10
CCc1cccc2cc(Cn3cc(-c4ccccc4)nn3)c(Cl)nc12,16.1,15.9,14,,10,15,15,
Cc1ccc2cc(Cn3cc(-c4ccccc4)nn3)c(Cl)nc2c1,16.6,14,16.4,,10,15,10,
Cc1cccc2cc(Cn3cc(-c4ccccc4)nn3)c(Cl)nc12,12,12,13.4,12.7,20,20,25,20
COc1ccc2nc(Cl)c(Cn3cc(-c4ccccc4)nn3)cc2c1,16.7,,15.7,16.3,10,,15,15
COc1ccc2cc(Cn3cc(-c4ccccc4)nn3)c(Cl)nc2c1,16,16.4,14,,10,10,15,20
CCOc1ccc2nc(Cl)c(Cn3cc(-c4ccccc4)nn3)cc2c1,,,16.5,12.8,,,10,
COC1=CC(=O)C[C@@H](C)[C@]12Oc1c(Cl)c(OC)cc(OC)c1C2=O [GRISEOFULVIN],,,16.9,16.6,,,5,
CN[C@@H]1[C@H](O[C@H]2[C@H](O[C@H]3[C@H](O)[C@@H](O)[C@H](N=C(N)N)[C@@H](O)[C@@H]3N=C(N)N)O[C@@H](C)[C@]2(O)C=O)O[C@@H](CO)[C@H](O)[C@H]1O [STREPTOMYCIN],16.5,16.1,,,5,5,,5
